Data set [1] in a line: Cmax in nu/nu BALB/c mouse at 100 mg/kg, po. The arrangement: dose 100 mg/kg, route oral. In kind it is ADME, organism-based. To be noted: in vivo.
A short description of data set [2]: AUC (0 to 24 hrs) in rat at 10 mg/kg, po. The note with it: plasma. The arrangement: time < 24 hr, dose 10 mg/kg, route oral. In kind it is ADME, organism-based. The method, boiled down:
(§1)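 Rats were given 1 mg/kg iv or 10 mg/kg po and were non-fasted. Plasma was sampled over 0–24 h, deproteinized with methanol plus an internal standard, centrifuged, diluted in 0.01 mol/L ammonium formate/(MeCN/formic acid 100:0.2) (7:3), and centrifuged again. AUC_0–24h is reported as mean ± SD of three animals.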

Data set [3] can be described thus: Solubility of the compound in lapanese pharmacopoeia second fluid at pH 6.8. In kind it is physicochemical. To be noted: Japanese Pharmacopoeia second fluid. The method, boiled down: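 Solubility was measured in Japanese Pharmacopoeia second fluid, pH 6.8. After incubation, precipitate was removed by filter-plate filtration and dissolved compound in the filtrate was quantified by HPLC.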

Data set [4] can be described thus: Oral bioavailability in dog at 10 mg/kg. In kind it is ADME, organism-based, Canis lupus familiaris. The note with it: in vivo. In short, it runs like this:
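Fed dogs (n = 4) given 1 mg/kg iv and 10 mg/kg po. Plasma was deproteinized with methanol containing internal standard, centrifuged, and diluted in 0.01 mol/L ammonium formate/[MeCN/formic acid 100:0.2] (7:3). F was calculated per animal from AUC_0–24h after oral versus intravenous dosing in the same dog.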

In data set [5] the test system is Mus musculus. The experiment in a line: Antitumor activity in Ptc1+/- p53-/- medulloblastoma allograft model of mouse assessed as tumor growth inhibition at 1 mg/kg, po qd for 14 days relative to control. Format: functional. In short, it runs like this:
(§2)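 Medulloblastoma tumours were serially passaged subcutaneously in nude mice (CAnN.Cg-Foxn1nu). Treatment started at 150–250 mm³ tumour volume: oral dosing as a 0.5% methylcellulose suspension for 14 days, once daily per the figure legend. Tumours were measured by caliper, with V = (a×b²)/2. T/C% = mean treated (Vend−Vstart) / control (Vend−Vstart) × 100, with n = 5 and a 1-tailed Shirley-Williams test against vehicle.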

Data set [6] can be described thus: Oral bioavailability in rat at 10 mg/kg. The note with it: in vivo. In kind it is ADME, organism-based. The method, boiled down:
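Rats (n = 3, listed as non-fasted) given 1 mg/kg iv and 10 mg/kg po. Plasma was deproteinized with methanol containing internal standard, centrifuged, and diluted in 0.01 mol/L ammonium formate/[MeCN/formic acid 100:0.2] (7:3). F was calculated from mean AUC_0–24h values after oral and intravenous dosing.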

Data set [7] can be described thus: AUC (0 to 24 hrs) in dog at 1 mg/kg, iv. Format: ADME, organism-based, Canis lupus familiaris. The note with it: plasma. The arrangement: time < 24 hr, dose 1 mg/kg, route intravenous. The method, boiled down:
(§3)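 Fed dogs were dosed at 1 mg/kg iv and 10 mg/kg po. Plasma was collected over 0–24 h, deproteinized with methanol containing an internal standard, centrifuged, and diluted with 0.01 mol/L ammonium formate/(MeCN/formic acid 100:0.2) (7:3) for compound quantitation. AUC_0–24h is reported as mean ± SD of four animals.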

A short description of data set [8]: AUC (0 to 24 hrs) in dog at 10 mg/kg, po. Format: ADME, organism-based, Canis lupus familiaris. The arrangement: time < 24 hr, dose 10 mg/kg, route oral. To be noted: plasma. The method, boiled down: as §3
A short description of data set [9]: AUC (0 to 24 hrs) in nu/nu BALB/c mouse at 100 mg/kg, po. Format: ADME, organism-based. Set-up: time < 24 hr, dose 100 mg/kg, route oral. The note with it: plasma.
In a further data set the target is Sonic hedgehog protein (Mus musculus, UniProt Q62226). The experiment in a line: Inhibition of recombinant mouse Shh-N expressed in mouse NIH3T3/Gli-luc cells assessed as inhibition of Gli1 expression after 48 hrs by luciferase reporter gene assay. In kind it is cell-based. In short, it runs like this:
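NIH3T3/Gli-luc cells were kept in DMEM with 10% FBS and 500 µg/mL G418, then seeded overnight on collagen-coated plates at 7.5×10³ cells/well (37 °C, 5% CO2). Final well conditions were 5.8% FBS, 1 µg/mL Shh-N and 0.03–1000 nM compound (n = 4 wells), incubated 48 h. Controls used 0.1% DMSO ± Shh-N. Read-out was Bright-Glo luciferase, and IC50 is the mean of four measurements.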
On the technique in general: A reporter such as luciferase makes a cellular process visible.

A short description of data set [10]: Volume of distribution at steady state in rat at 1 mg/kg, iv and 10 mg/kg, po. In kind it is ADME, organism-based. To be noted: in vivo, read-out: Vdss. The method, boiled down:
(§4)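 Single doses were given to rats and dogs: 1 mg/kg iv and 10 mg/kg po. Plasma was deproteinized with methanol containing internal standard, then diluted with 0.01 mol/L ammonium formate/(MeCN/formic acid) 7:3. Rat values are the mean ± SD of three non-fasted animals. Dog values come from four fed animals, with F calculated per animal from AUC0–24h.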

The nature of data set [11]: Volume of distribution at steady state in dog at 1 mg/kg, iv and 10 mg/kg, po. Format: ADME, organism-based, Canis lupus familiaris. To be noted: in vivo, read-out: Vdss. In short, it runs like this: as §4
A short description of data set [12]: AUC (0 to 24 hrs) in rat at 1 mg/kg, iv. In kind it is ADME, organism-based. The note with it: plasma. The arrangement: time < 24 hr, dose 1 mg/kg, route intravenous. The method, boiled down: as §1
Data set [13] is described as follows: Clearance in rat at 1 mg/kg, iv and 10 mg/kg, po. Format: ADME, organism-based. The note with it: in vivo. In short, it runs like this:
as §4

The nature of data set [14]: Clearance in dog at 1 mg/kg, iv and 10 mg/kg, po. The note with it: in vivo. In kind it is ADME, organism-based, Canis lupus familiaris. The method, boiled down: as §4
In data set [15] the test system is Mus musculus. The experiment in a line: Antitumor activity in Ptc1+/- p53-/- medulloblastoma allograft model of mouse assessed as tumor growth inhibition at 25 mg/kg, po qd for 14 days relative to control. Format: functional. In short, it runs like this: as §2
For data set [16], the system named is Mus musculus. The experiment in a line: Gli1 mRNA expression level in human PAN-04 cells xenografted mouse tumor at 25 mg/kg, po after 24 hrs of first dose relative to control. The note with it: PAN-04, po. For orientation: A xenograft is tissue or cells of one species grown in another, often human tumour cells in immunodeficient mice.

Experimental findings from ChEMBL document CHEMBL2202960, “Discovery of the investigational drug TAK-441, a pyrrolo[3,2-c]pyridine derivative, as a highly potent and orally active hedgehog signaling inhibitor: modification of the core skeleton for improved solubility” (Bioorg Med Chem, 2012) are described below.

In brackets after ≈: the same amount, converted by molar mass.

Sequence of Sonic hedgehog protein (Q62226 25-198 limits assumed): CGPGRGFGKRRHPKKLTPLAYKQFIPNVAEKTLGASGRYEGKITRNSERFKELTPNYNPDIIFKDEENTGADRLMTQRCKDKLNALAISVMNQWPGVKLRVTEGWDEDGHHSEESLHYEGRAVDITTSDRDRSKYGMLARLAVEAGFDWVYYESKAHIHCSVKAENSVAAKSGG

Regarding `CCc1cc2c(c(OCC(F)(F)F)c(C(=O)NC3CCN(C(=O)CO)CC3)n2C)c(=O)n1CC(=O)c1ccccc1` [TAK-441], the concentration in data set [1] peaked (Cmax) at 21500 ng/mL. For the same molecule, the AUC(0-t) – broadly, exposure summed from dosing to a finite time, without extrapolation to infinity – at 24 h in [2] was 8030 ng·h/mL; in [7], 5100 ng·h/mL; in data set [8], 45400 ng·h/mL; in [9], 206000 ng·h/mL; in data set [12], 2530 ng·h/mL. For the same molecule, the concentration in solution in data set [3] (solubility) was 81 µg/mL (≈ 140 µM). Moreover, the values for the bioavailability in data set [4] and in data set [6] were 90.3% and 31.7%, respectively. The figures for the T/C in the data set on Mus musculus [5] and with Mus musculus [15] were 46% and 3%, respectively. Further, at Sonic hedgehog protein, the IC50 (in general, the point on the concentration scale where inhibition reaches its midpoint) turned out to be 4.4 nM. Further, the Vd in data set [10] is 0.682 L/kg; in data set [11], 2.18 L/kg. In addition, the clearance in data set [13] was 6.63 mL/min/kg; in data set [14], 2.69 mL/min/kg.

Take `CCOc1c(C(=O)NC2CCN(C(=O)CO)CC2)n(C)c2cc(CC)n(CC(=O)c3ccccc3)c(=O)c12`: the solubility – broadly, the concentration that dissolves in the medium under given conditions – in [3] was 58 µg/mL (≈ 111 µM). Also, the IC50 on Sonic hedgehog protein was determined as 6.9 nM.

In [3], `CCc1cc2c(c(OCC(F)F)c(C(=O)NC3CCN(C(=O)CO)CC3)n2C)c(=O)n1CC(=O)c1ccccc1` gave a solubility of 84 µg/mL (≈ 150 µM). For the same molecule, the half-inhibitory concentration (IC50) on Sonic hedgehog protein came to 4.4 nM.

Molecule `CCc1cc2c(c(OCCF)c(C(=O)NC3CCN(C(=O)CO)CC3)n2C)c(=O)n1CC(=O)c1ccccc1` registered a solubility in data set [3] of 69 µg/mL (≈ 128 µM). Also, on Sonic hedgehog protein, the IC50 came to 4.9 nM.

For `COc1c(C(=O)NC2CCN(C(=O)CO)CC2)n(C)c2c1c(=O)n(CC(=O)c1ccccc1)c1ccccc21`, the Cmax (in general, the maximum level reached in the sampled fluid or tissue) in data set [1] came out at 3630 ng/mL. The molecule further registered a level, % of control at 25 mg/kg in the data set with Mus musculus [16] of 5%. Besides, the concentration in solution in [3] (solubility) was 8.4 µg/mL (≈ 15.8 µM). Also, in [9], the AUC(0-t) at 24 h was found to be 32300 ng·h/mL.

Consider `CCc1c(C(=O)NC2CCN(C(=O)CO)CC2)n(C)c2cc(CC)n(CC(=O)c3ccccc3)c(=O)c12`, for which the IC50 on Sonic hedgehog protein turned out to be 95 nM.

As to `COc1c(C(=O)NC2CCN(C(=O)CO)CC2)n(C)c2c3c(n(CC(=O)c4ccccc4)c(=O)c12)CCCC3`, the solubility in [3] was determined as 80 µg/mL (≈ 150 µM). Also, the IC50 on Sonic hedgehog protein came out at 96 nM.

Consider `COc1c(C(=O)NC2CCN(C(=O)CO)CC2)n(C)c2cc(C)n(CC(=O)c3ccccc3)c(=O)c12`, for which the solubility in [3] was 77 µg/mL (≈ 156 µM). Further, the IC50 at Sonic hedgehog protein was found to be 14 nM.

Consider `CCc1cc2c(c(OC)c(C(=O)NC3CCN(C(=O)CO)CC3)n2C)c(=O)n1CC(=O)c1ccccc1`, for which the concentration in solution in data set [3] (solubility) came to 63 µg/mL (≈ 124 µM). At Sonic hedgehog protein, the IC50 was 5.7 nM.
